Source: ChEMBL document CHEMBL1145197 (J Med Chem, 2005)

Legend:
Cannabinoid receptor 1 [1] = molecular target: T1, Cannabinoid receptor 1 (Homo sapiens, UniProt P21554); assay: In vitro cannabinoid receptor 1 antagonism of [3H]arachidonic acid release by CHO cells; format: functional, cell-based; details: read-out: pA2 (converted)
Cannabinoid receptor 2 = Cannabinoid receptor 2 (Homo sapiens, UniProt P34972); assay: In vitro displacement of CP-55940 binding to human CB2 receptor expressed in CHO cells; format: cell-based
Cannabinoid receptor 2, sequence (P34972 whole entry): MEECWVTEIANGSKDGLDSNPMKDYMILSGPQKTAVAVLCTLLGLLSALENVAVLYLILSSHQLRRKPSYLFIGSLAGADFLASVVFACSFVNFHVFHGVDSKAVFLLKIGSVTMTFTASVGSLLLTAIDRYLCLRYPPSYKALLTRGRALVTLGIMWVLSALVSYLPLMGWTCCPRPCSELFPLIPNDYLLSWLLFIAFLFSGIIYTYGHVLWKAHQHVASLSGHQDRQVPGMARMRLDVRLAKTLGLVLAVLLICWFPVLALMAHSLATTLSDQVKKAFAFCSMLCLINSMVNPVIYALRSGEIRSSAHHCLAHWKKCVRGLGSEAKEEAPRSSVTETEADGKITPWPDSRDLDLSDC
Summary of the method: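 Radioligand binding on CHO cells stably expressing recombinant human CB2 receptor; affinity given as Ki (nM).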

Cannabinoid receptor 1 [2] = molecular target: T1, Cannabinoid receptor 1; format: cell-based, CHO
P-glycoprotein (ABCB1) = P-glycoprotein (ABCB1) (Homo sapiens, UniProt P08183); assay: P-glycoprotein (Pgp) factor was expressed as the ratio ofthe bottom to top transport and top to bottom transport; format: functional; details: not told
P-glycoprotein (ABCB1), sequence (P08183 whole entry): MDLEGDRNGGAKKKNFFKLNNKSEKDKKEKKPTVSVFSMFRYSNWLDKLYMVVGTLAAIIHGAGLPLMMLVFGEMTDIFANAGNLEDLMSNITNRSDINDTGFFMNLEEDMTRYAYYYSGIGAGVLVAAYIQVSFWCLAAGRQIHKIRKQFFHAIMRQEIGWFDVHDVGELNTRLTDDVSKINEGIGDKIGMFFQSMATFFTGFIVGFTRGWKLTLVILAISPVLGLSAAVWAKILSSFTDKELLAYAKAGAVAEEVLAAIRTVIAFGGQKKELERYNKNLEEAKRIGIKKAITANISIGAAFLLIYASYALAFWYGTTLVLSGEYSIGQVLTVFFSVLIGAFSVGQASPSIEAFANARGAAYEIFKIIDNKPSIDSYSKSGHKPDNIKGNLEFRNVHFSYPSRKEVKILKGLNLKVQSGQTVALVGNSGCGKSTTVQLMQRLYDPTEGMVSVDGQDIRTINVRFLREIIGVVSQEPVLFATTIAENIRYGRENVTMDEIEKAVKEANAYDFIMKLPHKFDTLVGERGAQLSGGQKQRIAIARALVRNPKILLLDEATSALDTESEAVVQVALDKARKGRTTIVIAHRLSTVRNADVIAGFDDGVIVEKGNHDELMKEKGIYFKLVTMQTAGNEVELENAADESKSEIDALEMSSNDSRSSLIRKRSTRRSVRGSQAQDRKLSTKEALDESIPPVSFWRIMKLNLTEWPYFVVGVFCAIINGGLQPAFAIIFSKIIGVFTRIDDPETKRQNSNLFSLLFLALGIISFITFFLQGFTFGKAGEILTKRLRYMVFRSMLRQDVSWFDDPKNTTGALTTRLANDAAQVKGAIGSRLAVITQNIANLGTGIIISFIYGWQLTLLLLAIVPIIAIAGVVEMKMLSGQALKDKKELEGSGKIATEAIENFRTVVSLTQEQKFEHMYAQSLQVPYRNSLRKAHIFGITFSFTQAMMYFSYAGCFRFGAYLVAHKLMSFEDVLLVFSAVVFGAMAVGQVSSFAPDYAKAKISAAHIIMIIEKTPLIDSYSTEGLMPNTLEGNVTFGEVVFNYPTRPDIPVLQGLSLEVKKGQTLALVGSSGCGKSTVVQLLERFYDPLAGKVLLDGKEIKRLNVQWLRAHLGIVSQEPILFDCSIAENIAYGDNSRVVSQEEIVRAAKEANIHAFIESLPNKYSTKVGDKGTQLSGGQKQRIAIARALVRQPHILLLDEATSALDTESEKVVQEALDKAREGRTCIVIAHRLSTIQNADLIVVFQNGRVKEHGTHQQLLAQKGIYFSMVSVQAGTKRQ

Rattus norvegicus = assay: In vivo effective dose to produce antagonism of CB agonist (CP-55940) induced hypotension in rat
Mus musculus = assay: In vivo effective dose to produce antagonism of CB agonist (WIN-55212) induced hypothermia in mouse
[3] = molecular target: ATP-dependent translocase ABCB1 (Homo sapiens, UniProt P08183); assay: Membrane passage was expressed as mean percentage of compound transported from bottom to top and from top to bottom at 3 hr after adding the compound; format: functional
ATP-dependent translocase ABCB1, sequence (P08183 whole entry): as above

T1 sequence (P21554 whole entry): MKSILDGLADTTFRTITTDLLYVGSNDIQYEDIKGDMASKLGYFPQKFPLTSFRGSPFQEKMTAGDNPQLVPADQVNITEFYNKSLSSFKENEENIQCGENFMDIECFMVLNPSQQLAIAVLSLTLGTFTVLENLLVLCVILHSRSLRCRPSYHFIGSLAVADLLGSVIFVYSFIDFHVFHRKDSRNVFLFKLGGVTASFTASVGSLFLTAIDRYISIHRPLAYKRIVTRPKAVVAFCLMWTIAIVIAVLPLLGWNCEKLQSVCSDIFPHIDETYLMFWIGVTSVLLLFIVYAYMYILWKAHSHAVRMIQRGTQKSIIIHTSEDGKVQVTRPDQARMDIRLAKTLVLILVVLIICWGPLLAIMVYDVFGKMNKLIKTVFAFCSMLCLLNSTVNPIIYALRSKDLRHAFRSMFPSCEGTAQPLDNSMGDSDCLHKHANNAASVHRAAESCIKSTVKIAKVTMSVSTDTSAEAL

Kb (Cannabinoid receptor 1 [1])	Ki (Cannabinoid receptor 2)	Ki (Cannabinoid receptor 1 [2])	SMILES	efflux ratio (P-glycoprotein (ABCB1))	ED50 (Rattus norvegicus)	LED (Mus musculus)	Transport [3]
1.26 nM	906 nM	36 nM	O=C(NN1CCCCC1)c1nc(-c2ccc(Cl)cc2Cl)n(-c2ccc(Cl)cc2)c1CF				
39.8 nM	2520 nM	828 nM	CCN(CC)C(=O)c1nc(-c2ccc(Cl)cc2Cl)n(-c2ccc(Cl)cc2)c1C				
3.16 nM	489 nM	60 nM	Cc1c(C(=O)NN2CCCCC2)nc(-c2ccc(Cl)cc2Cl)n1-c1ccc(Br)cc1				
	3300 nM	197 nM	Cc1c(C(=O)NN2CCOCC2)nc(-c2ccc(Cl)cc2Cl)n1-c1ccc(Cl)cc1				
3.98 nM	746 nM	23 nM	O=C(NN1CCCCC1)c1nc(-c2ccc(Cl)cc2Cl)n(-c2ccc(Cl)cc2)c1Br				
	349 nM	35 nM	Cc1c(C(=O)NC2CCCCCC2)nc(-c2ccc(Cl)cc2Cl)n1-c1ccc(Cl)cc1				
	758 nM		Cc1c(C(=O)NN2CCCCC2)nc(-c2ccc(Cl)cc2Cl)n1-c1ccc(Cl)cn1				
	1410 nM	40 nM	Cc1c(C(=O)NN2CC3CCCC3C2)nc(-c2ccc(Cl)cc2Cl)n1-c1ccc(Cl)cc1 (stereo not given)				
	1980 nM	171 nM	Cc1c(C(=O)NCc2ccc(C(F)(F)F)cc2)nc(-c2ccc(Cl)cc2Cl)n1-c1ccc(Cl)cc1				
2.51 nM	815 nM	94 nM	Cc1c(C(=O)OC(C)(C)C)nc(-c2ccc(Cl)cc2Cl)n1-c1ccc(Cl)cc1				
	1590 nM	30 nM	N#Cc1c(C(=O)NN2CCCCC2)nc(-c2ccc(Cl)cc2Cl)n1-c1ccc(Cl)cc1				
	3960 nM		Cc1c(C(=O)N2CCC(O)CC2)nc(-c2ccc(Cl)cc2Cl)n1-c1ccc(Cl)cc1				
	765 nM	52 nM	Cc1c(C(=O)NN2CCCCC2)nc(-c2ccc(Cl)cc2Cl)n1-c1ccc(F)cc1				
25.1 nM	5440 nM	382 nM	O=C(NN1CCCCC1)c1nc(-c2ccc(Cl)cc2)n(-c2ccc(Cl)cc2Cl)n1				
	774 nM	27 nM	Cc1c(C(=O)NN2CCCC2)nc(-c2ccc(Cl)cc2Cl)n1-c1ccc(Cl)cc1				
6.31 nM	242 nM	333 nM	Cc1c(C(=O)NOC(C)(C)C)nc(-c2ccc(Cl)cc2Cl)n1-c1ccc(Cl)cc1				
			Cc1c(C(=O)NN2CCCCC2)nn(-c2ccc(Cl)cc2Cl)c1-c1ccc(Cl)cc1 [RIMONABANT]		3.2 mg/kg	3 mg/kg	17.2%
2 nM	326 nM	106 nM	COc1ccc(-n2c(-c3ccc(Cl)cc3Cl)nc(C(=O)NN3CCCCC3)c2C)cc1				
50.1 nM	3470 nM	399 nM	Cc1c(C(=O)N[C@H]2CC[C@H](O)CC2)nc(-c2ccc(Cl)cc2Cl)n1-c1ccc(Cl)cc1				
2 nM	505 nM	64 nM	Cc1c(C(=O)NN2CCCCCC2)nc(-c2ccc(Cl)cc2Cl)n1-c1ccc(Cl)cc1				
	696 nM	34 nM	Cc1c(C(=O)N2CCc3ccccc3C2)nc(-c2ccc(Cl)cc2Cl)n1-c1ccc(Cl)cc1				
63.1 nM	4670 nM	> 1000 nM	O=C(NN1CCCCC1)c1nc(-c2ccc(Cl)cc2)c(-c2ccc(Cl)cc2Cl)s1				
3.16 nM	823 nM	27 nM	O=C(NN1CCCCC1)c1nc(-c2ccc(Cl)cc2Cl)n(-c2ccc(Cl)cc2)c1Cl				
0.794 nM	160 nM	35 nM	Cc1c(C(=O)NC2CCCCC2)nc(-c2ccc(Cl)cc2Cl)n1-c1ccc(Cl)cc1				
	357 nM	33 nM	Cc1c(C(=O)NC2CCCC2)nc(-c2ccc(Cl)cc2Cl)n1-c1ccc(Cl)cc1				
2.51 nM	634 nM	29 nM	Cc1c(C(=O)NN2CCCCC2)nc(-c2ccc(Cl)cc2Cl)n1-c1ccc(C(F)(F)F)cc1				

SMILES	Kb (Cannabinoid receptor 1 [1])	Ki (Cannabinoid receptor 2)	Ki (Cannabinoid receptor 1 [2])	efflux ratio (P-glycoprotein (ABCB1))	ED50 (Rattus norvegicus)	LED (Mus musculus)	Transport [3]
Cc1c(C(=O)NC2CC3CCC2C3)nc(-c2ccc(Cl)cc2Cl)n1-c1ccc(Cl)cc1 (stereo not given)	0.794 nM	54 nM	19 nM				
Cl.Cl.O=C(NN1CCCCC1)c1nc(-c2ccc(Cl)cc2Cl)n(-c2ccc(Cl)cc2)n1	5.01 nM	3560 nM	356 nM	1.5	23.6 mg/kg	>30 mg/kg	28.3%
Cc1c(C(=O)NN2CCCCC2)nc(-c2ccc(Cl)cc2Cl)n1-c1ccc(Cl)cc1	2.51 nM	608 nM		1.2	2.4 mg/kg	10 mg/kg	24.2%
Cc1c(C(=O)NN2CCCCC2)nc(-c2ccc(Cl)cc2)n1-c1ccc(Cl)cc1Cl	20 nM	208 nM	403 nM		> 30 mg/kg		
O=C(NN1CCCCC1)c1nc(-c2ccc(Cl)cc2Cl)c(-c2ccc(Cl)cc2)s1	7.94 nM	5840 nM	227 nM	1.7	> 30 mg/kg		8.3%
O=C(NN1CCCCC1)c1cn(-c2ccc(Cl)cc2)c(-c2ccc(Cl)cc2Cl)n1		542 nM	23 nM		11.7 mg/kg	>30 mg/kg	
CCc1c(C(=O)NN2CCCCC2)nc(-c2ccc(Cl)cc2Cl)n1-c1ccc(Cl)cc1	1 nM	430 nM	14 nM		15.8 mg/kg	30 mg/kg	
